Bioassay records (PubChem)
Compounds with a hit are over-represented: about 1.1% of the library has one in this group of screens.
hK5 inh: kallikrein 5 (human) inhibition; Q9Y337; recombinant hK5, fluorogenic AMC substrate cleavage; inhibition, % at 5 µM; actives 0.59% (n = 210,000); AID 873;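 active = inhibition of 40% or more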;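 also: 0% = enzyme controls without compound and 100% = no-enzyme blanks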
Thrombin inh: inhibitors of human thrombin. actives 0.26% (n = 220,000). alpha-thrombin, Boc-VPR-AMC fluorogenic substrate cleavage. inhibition, % at 5 µM. AID 1046;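 active = inhibition at or above 40%; inactive = inhibition below 40%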;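 also: 0% = enzyme with no compound and 100% = wells without enzyme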
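System: Human alpha-thrombin protein | Medium: pH 7.5 Tris (50 mM) with NaCl 150 mM, Tween 20 0.05% | Times: Enzyme reaction carried out at room temperature | Detection: AMC fluorescence, 355/460 nm | Evaluation: Percent inhibition scaled between no-compound controls and no-enzyme blanks | Benchmarks: Enzyme without compound as high, wells lacking enzyme as low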
FXIIa inh: factor XIIa (human) inhibition. P00748. purified FXIIa, Boc-QGR-AMC fluorogenic substrate, 2 h. inhibition, % at 5 µM. actives 0.3% (n = 220,000); in the data active = inhibition above about 40%;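 also: 0% = enzyme with no compound and 100% = blank without enzyme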
FXIa inh: blocks human coagulation factor XIa protease activity; AID 798; purified FXIa, Boc-Glu-Ala-Arg-AMC fluorogenic substrate; inhibition, % at 5 µM; actives 0.14% (n = 220,000); P03951;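 active = inhibition of at least 40%; inactive = inhibition below 40%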;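 also: fluorescence of freed AMC excited at 355 nm; 0% = enzyme without compound and 100% = no enzyme blank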
Target sequence (P03951 19-387 limits assumed): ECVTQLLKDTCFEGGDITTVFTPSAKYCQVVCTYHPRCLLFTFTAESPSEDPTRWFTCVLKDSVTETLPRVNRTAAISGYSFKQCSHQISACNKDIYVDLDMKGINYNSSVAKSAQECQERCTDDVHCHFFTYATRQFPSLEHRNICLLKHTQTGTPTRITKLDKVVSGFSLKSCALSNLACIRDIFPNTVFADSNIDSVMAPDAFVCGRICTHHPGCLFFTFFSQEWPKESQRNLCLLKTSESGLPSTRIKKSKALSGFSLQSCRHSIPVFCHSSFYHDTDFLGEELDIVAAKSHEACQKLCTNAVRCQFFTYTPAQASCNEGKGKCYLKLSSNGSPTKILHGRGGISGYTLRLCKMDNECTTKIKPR
Target sequence (P03951 388-625 limits assumed): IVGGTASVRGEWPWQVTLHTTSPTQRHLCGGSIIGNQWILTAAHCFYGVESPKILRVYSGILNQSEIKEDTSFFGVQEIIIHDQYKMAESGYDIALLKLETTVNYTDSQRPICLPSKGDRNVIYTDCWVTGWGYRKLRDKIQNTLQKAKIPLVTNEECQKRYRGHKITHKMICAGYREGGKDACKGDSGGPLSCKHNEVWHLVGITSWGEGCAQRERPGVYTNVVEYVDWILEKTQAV
TbHK1 inh: blocks Trypanosoma brucei hexokinase 1 activity; recombinant TbHK1, G6PDH-coupled NADH A340; inhibition, % at 10 µM; actives 0.11% (n = 220,000);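 active = inhibition of 50% or more in the single-dose primary screen; inactive = inhibition below 50%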
The depositor's hits bear a star; . = not tested or not shown.

SMILES	hK5 inh	Thrombin inh	FXIIa inh	FXIa inh	TbHK1 inh
COc1ccc(NC(NC(=O)c2cccnc2)C(Cl)(Cl)Cl)cc1 (centres undefined)	14	12	55*	29	10
O=c1[nH]c2ccc(Cl)cc2c(-c2ccccc2)c1CN1CCOCC1	-1	2	15	-1	-4
CCc1nnc(NC(=O)CCC(=O)N2CCCC2)s1	54*	42*	28	-8	2
CC(C)(C)C1c2[nH]c3ccccc3c2CCN1Cc1cccc(OCCO)c1 (centres undefined)	-2	-3	4	0	0
Cc1sc2ncnc(OCC(=O)NC3CCS(=O)(=O)C3)c2c1C (centres undefined)	103*	29	24	20	-3
Nc1nc(SCn2nnc3ccccc3c2=O)n[nH]1	19	16	40*	31	9
Cc1ccc(SCC(=O)NC(=O)NCc2ccco2)cc1C	-19	-11	-4	-6	11
Cc1occc1C(=O)NNC(=O)c1ccccc1Br	46*	8	21	16	0
COCC(=O)n1nc(-c2ccccc2)nc1NCc1ccc(F)cc1	-8	90*	13	6	-7
O=C(Nc1nc(-c2ccccc2)cs1)c1cccs1	-9	-5	2	-6	-6
CN(Cc1cnn(C)c1)S(=O)(=O)c1cccc([N+](=O)[O-])c1	-10	.	-5	-4	-1
C=CCNC(=O)C(C#N)c1nc2ccccc2nc1N1CCN(Cc2ccccc2)CC1 (centres undefined)	35	104*	23	16	1
O=c1[nH]c2ccc(Cl)cc2c(-c2ccccc2)c1N1CCOCC1	30	43*	28	13	0
Cc1ccc(NC2=NC3(CCCCC3)N=C(N)N2)c(C)c1	37	2	13	45*	-1
CCOC(=O)C(C(=O)NCc1ccc(C)cc1)c1ncc(C(F)(F)F)cc1Cl (centres undefined)	2	4	22	-18	0
CC(C)NS(=O)(=O)c1ccc(OCC(=O)Nc2ccc(F)cc2F)cc1	1	2	10	4	1
CCC(=O)Nc1cc(C(=O)OCc2ccc(C(=O)Oc3ccccc3)cc2)ccc1C	-10	-6	0	-7	9
CC12CCC(C(=O)N3CCN(c4ccccc4)CC3)(CC1=O)C2(C)C (centres undefined)	54*	8	2	5	-2
Cc1ccc(-n2sc3ccccc3c2=O)cc1	-10	-20	2	-4	66*
Cc1cc(/C=C(\C#N)C(=O)Nc2ccc(Cl)cc2)c(C)n1-c1ccc(N2CCOCC2)c([N+](=O)[O-])c1	-4	4	20	12	-26
COCc1c(C(=O)OCc2nc(N)nc(Nc3ccccc3C)n2)oc2ccccc12	5	-2	51*	32	-5
COc1ccc(OC)c(NC2c3ncccc3C(=O)N2Cc2ccco2)c1 (centres undefined)	-8	-6	9	-6	1
Cn1c(=O)c2c(ncn2CC(COCc2ccccc2)OCc2ccccc2)n(C)c1=O (centres undefined)	0	-2	-1	8	9
CN(C)c1cc[n+](CC(=O)c2ccc(OC(F)F)cc2)cc1	3	5	10	3	-7
CCOc1ccc(NC(=S)Nc2ccc(Br)cc2Cl)cc1	-6	-6	4	-6	-1
SMILES	hK5 inh	Thrombin inh	FXIIa inh	FXIa inh	TbHK1 inh
CSc1nc(-c2ccc(Cl)cc2)nn1C(=O)c1ccccc1	63*	29	17	23	-3
Cc1ccc(NC(=O)c2ccc(OC(=O)COc3cccc(Cl)c3)cc2)cc1	-15	77*	8	7	7
COc1ccc(OC)c(Cc2nnc(CCC(=O)NCc3ccsc3)o2)c1	2	-6	10	0	3
COc1ccc(/C=N/Nc2nc(Nc3ccccc3)nc(N3CCCCC3)n2)cc1OC	0	-6	13	6	-20
S=c1nc(-c2ccccc2)[nH]c2ccc(Br)cc12	1	0	9	0	-21
COc1ccc(CNc2nc(-c3cccnc3)nn2S(C)(=O)=O)cc1	3	1	8	1	-8
CCN(CC)CCCN(C(=O)Cn1nnc(-c2ccc(OC)c(OC)c2)n1)C(C(=O)NC(C)(C)C)c1ccc(F)cc1 (centres undefined)	-11	-2	0	-5	5
Cc1occc(=O)c1O	-19	0	10	7	4
O=C(NCc1ccccc1)C1=C[C@H](c2coc3ccccc3c2=O)C[C@H](OCCCCO)O1	3	0	7	2	3
O=C(Cn1c(CO)nc2ccccc21)Nc1cc(C(F)(F)F)ccc1N1CCOCC1	-20	4	13	-8	-1
CCCN1Cc2cccc(C(=O)NC(CC(=O)OCC)c3ccc(OCC)c(OC)c3)c2C1=O (centres undefined)	.	0	12	4	-2
